In ChEMBL document CHEMBL4689842, “EUbOPEN Chemogenomics Library wave 1” (2021):
Several values for one entry are separate records, joined by “and”; a condition that tells them apart may be missing. Equal entries are not always repeated.

Tested on: Fibroblast
Experiment: Multiplex assay against human fibroblast
Type: toxicity, cell-based
Summary of the method: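 Hoechst33342, BioTracker Green Microtubule Cytoskeleton Dye, MitoTracker Red and Annexin V Alexa Fluor 680 were added to live cells at seeding, and imaging on a CQ1 microscope at 37°C and 5% CO2 followed compound addition. Gating by CellPathfinder machine learning separated cells into Hoechst high-intensity objects or normal cells, then normal cells into healthy, pyknosed or fragmented nuclei, then pyknosed cells into mitotic or apoptotic. Per cents of healthy-nucleus cells are reported for the tubulin, mitochondrial-mass and membrane-permeability phenotypes.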

[1] = 12 h, 1 µM, compound concentration 1 uM, replicate 1
[2] = 12 h, 1 µM, compound concentration 1 uM, replicate 2
[3] = 12 h, 10 µM, compound concentration 10 uM, replicate 1
[4] = 12 h, 10 µM, compound concentration 10 uM, replicate 2
[5] = 24 h, 1 µM, compound concentration 1 uM, replicate 1
[6] = 24 h, 1 µM, compound concentration 1 uM, replicate 2
[7] = 24 h, 10 µM, compound concentration 10 uM, replicate 1
[8] = 24 h, 10 µM, compound concentration 10 uM, replicate 2
[9] = 48 h, 1 µM, compound concentration 1 uM, replicate 1
[10] = 48 h, 1 µM, compound concentration 1 uM, replicate 2
[11] = 48 h, 10 µM, compound concentration 10 uM, replicate 1
[12] = 48 h, 10 µM, compound concentration 10 uM, replicate 2

Nc1c(C(=O)NCc2ccc(C(=O)NCCCC3CCCCC3)cc2)cnn1-c1ccccc1 [SR-318]
Population Apoptotic (%) [1]: 63% and 53% and 61% | Population Fragmented Nuclei (%) [1]: 20% and 26% | Population Healthy Nuclei (%) [1]: 41% and 34% | Population Hoechst High Intensity Objects (%) [1]: 10% and 11% | Population Membrane Permeable-Phenotype (%) [1]: 34% and 21% and 18% | Population Mitochondria Different-Phenotype (%) [1]: 6% and 7% and 9% | Population Mitotic Cells (%) [1]: 36% and 46% and 38% | Population Normal (%) [1]: 89% and 88% | Population Pyknosed Nuclei (%) [1]: 38% and 44% | Population Tubulin-Different-Phenotype (%) [1]: 46% and 39% and 51% | Total Cell Count [1]: 128 and 123 and 142 | Population Fragmented Nuclei (%) [2]: 9% and 5% and 3% | Population Healthy Nuclei (%) [2]: 83% and 75% and 91% | Population Membrane Permeable-Phenotype (%) [2]: 6% and 5% | Population Mitochondria Different-Phenotype (%) [2]: 8% | Population Mitotic Cells (%) [2]: 50% and 87% and 100% | Population Normal (%) [2]: 95% and 73% and 96% | Population Tubulin-Different-Phenotype (%) [2]: 19% and 25% and 11% | Total Cell Count [2]: 63 and 91 and 118 | Population Apoptotic (%) [3]: 65% and 54% and 56% | Population Fragmented Nuclei (%) [3]: 20% and 24% and 14% | Population Healthy Nuclei (%) [3]: 29% and 33% and 37% | Population Hoechst High Intensity Objects (%) [3]: 8% and 10% and 20% | Population Mitochondria Different-Phenotype (%) [3]: 24% and 47% and 43% | Population Mitotic Cells (%) [3]: 34% and 45% and 43% | Population Normal (%) [3]: 91% and 89% and 79% | Population Pyknosed Nuclei (%) [3]: 50% and 42% and 47% | Population Tubulin-Different-Phenotype (%) [3]: 88% and 76% and 85% | Total Cell Count [3]: 94 and 140 and 136 | Population Apoptotic (%) [4]: 45% and 22% and 33% | Population Fragmented Nuclei (%) [4]: 17% and 15% and 12% | Population Healthy Nuclei (%) [4]: 69% and 58% and 72% | Population Mitochondria Different-Phenotype (%) [4]: 55% and 51% and 60% | Population Mitotic Cells (%) [4]: 54% and 77% and 66% | Population Normal (%) [4]: 92% and 98% | Population Pyknosed Nuclei (%) [4]: 13% and 25% and 15% | Population Tubulin-Different-Phenotype (%) [4]: 50% and 56% and 67% | Total Cell Count [4]: 71 and 90 and 91 | Population Apoptotic (%) [5]: 44% and 58% and 55% | Population Fragmented Nuclei (%) [5]: 17% and 19% and 22% | Population Healthy Nuclei (%) [5]: 46% and 43% and 44% | Population Hoechst High Intensity Objects (%) [5]: 8% and 6% and 10% | Population Membrane Permeable-Phenotype (%) [5]: 34% and 25% and 33% | Population Mitochondria Different-Phenotype (%) [5]: 6% and 4% and 12% | Population Mitotic Cells (%) [5]: 55% and 41% and 44% | Population Normal (%) [5]: 91% and 93% and 89% | Population Pyknosed Nuclei (%) [5]: 36% and 33% | Population Tubulin-Different-Phenotype (%) [5]: 44% and 31% and 60% | Total Cell Count [5]: 137 and 115 and 142 | Population Apoptotic (%) [6]: 25% | Population Fragmented Nuclei (%) [6]: 6% and 3% and 4% | Population Healthy Nuclei (%) [6]: 80% and 84% and 75% | Population Membrane Permeable-Phenotype (%) [6]: 8% and 5% | Population Mitochondria Different-Phenotype (%) [6]: 13% and 7% | Population Mitotic Cells (%) [6]: 75% | Population Normal (%) [6]: 94% and 97% and 77% | Population Pyknosed Nuclei (%) [6]: 13% and 11% and 19% | Population Tubulin-Different-Phenotype (%) [6]: 22% and 14% and 23% | Total Cell Count [6]: 67 and 130 and 97 | Population Apoptotic (%) [7]: 66% and 45% and 56% | Population Fragmented Nuclei (%) [7]: 15% and 18% and 29% | Population Healthy Nuclei (%) [7]: 43% and 47% and 39% | Population Hoechst High Intensity Objects (%) [7]: 16% and 12% and 11% | Population Mitochondria Different-Phenotype (%) [7]: 31% and 48% and 42% | Population Mitotic Cells (%) [7]: 33% and 54% and 43% | Population Normal (%) [7]: 83% and 87% and 88% | Population Pyknosed Nuclei (%) [7]: 40% and 33% and 30% | Population Tubulin-Different-Phenotype (%) [7]: 76% and 87% and 86% | Total Cell Count [7]: 105 and 118 and 143 | Population Apoptotic (%) [8]: 28% and 44% and 46% | Population Fragmented Nuclei (%) [8]: 13% and 17% and 14% | Population Healthy Nuclei (%) [8]: 65% and 62% and 66% | Population Membrane Permeable-Phenotype (%) [8]: 9% and 7% and 3% | Population Mitochondria Different-Phenotype (%) [8]: 58% and 57% and 66% | Population Mitotic Cells (%) [8]: 71% and 55% and 53% | Population Normal (%) [8]: 98% and 92% | Population Pyknosed Nuclei (%) [8]: 21% and 20% and 18% | Population Tubulin-Different-Phenotype (%) [8]: 41% and 30% and 61% | Total Cell Count [8]: 104 and 67 and 97 | Population Apoptotic (%) [9]: 73% and 50% and 47% | Population Fragmented Nuclei (%) [9]: 32% and 28% and 24% | Population Healthy Nuclei (%) [9]: 43% and 48% and 60% | Population Hoechst High Intensity Objects (%) [9]: 14% and 12% | Population Membrane Permeable-Phenotype (%) [9]: 22% and 21% and 16% | Population Mitochondria Different-Phenotype (%) [9]: 2% and 7% | Population Mitotic Cells (%) [9]: 26% and 50% and 52% | Population Normal (%) [9]: 85% and 87% | Population Pyknosed Nuclei (%) [9]: 24% and 22% and 15% | Population Tubulin-Different-Phenotype (%) [9]: 20% and 37% and 36% | Total Cell Count [9]: 109 and 153 and 141 | Population Apoptotic (%) [10]: 100% and 83% | Population Fragmented Nuclei (%) [10]: 22% and 27% and 14% | Population Healthy Nuclei (%) [10]: 73% and 71% and 81% | Population Hoechst High Intensity Objects (%) [10]: 16% and 13% and 11% | Population Membrane Permeable-Phenotype (%) [10]: 18% and 13% | Population Mitochondria Different-Phenotype (%) [10]: 5% and 4% | Population Mitotic Cells (%) [10]: 0% and 16% | Population Normal (%) [10]: 83% and 86% and 88% | Population Tubulin-Different-Phenotype (%) [10]: 28% and 40% and 26% | Total Cell Count [10]: 116 and 115 and 159 | Population Apoptotic (%) [11]: 71% and 75% and 64% | Population Fragmented Nuclei (%) [11]: 36% and 33% | Population Healthy Nuclei (%) [11]: 43% and 45% and 41% | Population Hoechst High Intensity Objects (%) [11]: 20% and 19% and 17% | Population Membrane Permeable-Phenotype (%) [11]: 12% and 4% and 3% | Population Mitochondria Different-Phenotype (%) [11]: 40% and 45% and 36% | Population Mitotic Cells (%) [11]: 28% and 25% and 35% | Population Normal (%) [11]: 79% and 80% and 82% | Population Pyknosed Nuclei (%) [11]: 19% and 21% and 25% | Population Tubulin-Different-Phenotype (%) [11]: 81% and 83% and 82% | Total Cell Count [11]: 92 and 116 and 150 | Population Fragmented Nuclei (%) [12]: 28% and 31% and 23% | Population Healthy Nuclei (%) [12]: 66% and 63% and 71% | Population Hoechst High Intensity Objects (%) [12]: 9% and 3% | Population Membrane Permeable-Phenotype (%) [12]: 9% and 6% | Population Mitochondria Different-Phenotype (%) [12]: 13% and 23% and 16% | Population Mitotic Cells (%) [12]: 83% and 50% and 85% | Population Normal (%) [12]: 90% and 96% | Population Pyknosed Nuclei (%) [12]: 5% and 4% | Population Tubulin-Different-Phenotype (%) [12]: 68% and 86% | Total Cell Count [12]: 121 and 148 and 157
